According to ChEMBL document CHEMBL4406907, “Exploration of zinc-binding groups for the design of inhibitors for the oxytocinase subfamily of M1 aminopeptidases” (Bioorg Med Chem, 2019):

Experiments:
[1] = molecular target: T1, Endoplasmic reticulum aminopeptidase 1 (Homo sapiens, UniProt Q9NZ08); experiment: Inhibition of human recombinant ERAP1 expressed in baculovirus infected Sf9 cells using omniMMP fluorogenic substrate incubated for 5 to 10 mins by fluorescence spectrophotometry analysis
[2] = molecular target: T2, Endoplasmic reticulum aminopeptidase 2 (Homo sapiens, UniProt Q6P179); experiment: Inhibition of human recombinant ERAP2 expressed in baculovirus infected Sf9 cells using omniMMP fluorogenic substrate incubated for 5 to 10 mins by fluorescence spectrophotometry analysis
T2 sequence (Q6P179 whole entry): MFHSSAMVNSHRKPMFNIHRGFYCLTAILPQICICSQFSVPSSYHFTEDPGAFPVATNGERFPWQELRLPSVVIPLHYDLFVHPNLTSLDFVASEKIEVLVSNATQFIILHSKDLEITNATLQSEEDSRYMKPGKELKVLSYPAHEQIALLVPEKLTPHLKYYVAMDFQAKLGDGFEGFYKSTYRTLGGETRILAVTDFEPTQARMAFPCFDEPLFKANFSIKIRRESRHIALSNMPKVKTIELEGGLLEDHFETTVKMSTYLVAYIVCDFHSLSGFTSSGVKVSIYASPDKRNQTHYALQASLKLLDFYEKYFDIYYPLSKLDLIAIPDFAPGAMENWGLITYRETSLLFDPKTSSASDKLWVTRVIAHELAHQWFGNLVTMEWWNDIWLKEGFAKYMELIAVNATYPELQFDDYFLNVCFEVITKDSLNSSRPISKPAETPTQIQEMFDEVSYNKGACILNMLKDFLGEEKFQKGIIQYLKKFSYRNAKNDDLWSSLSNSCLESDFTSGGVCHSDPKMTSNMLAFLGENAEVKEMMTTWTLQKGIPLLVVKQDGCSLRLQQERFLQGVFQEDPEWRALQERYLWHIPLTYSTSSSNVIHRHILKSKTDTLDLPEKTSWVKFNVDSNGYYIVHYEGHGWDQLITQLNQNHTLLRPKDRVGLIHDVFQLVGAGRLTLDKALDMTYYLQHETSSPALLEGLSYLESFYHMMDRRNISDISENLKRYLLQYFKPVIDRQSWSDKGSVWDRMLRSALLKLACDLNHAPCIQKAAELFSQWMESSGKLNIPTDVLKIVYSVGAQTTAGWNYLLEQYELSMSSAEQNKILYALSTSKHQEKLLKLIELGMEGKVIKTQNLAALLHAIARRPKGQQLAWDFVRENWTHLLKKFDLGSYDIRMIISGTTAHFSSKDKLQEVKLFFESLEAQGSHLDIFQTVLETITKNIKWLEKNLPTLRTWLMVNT

[3] = molecular target: T1, Endoplasmic reticulum aminopeptidase 1; experiment: Competitive inhibition of human recombinant ERAP1 expressed in baculovirus infected sf9 cells using L-AMC as substrate incubated for 5 to 10 mins by Michaelis-Menten analysis
How it was run: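 ERAP1 (recombinant, as described previously) at 10 nM with L-AMC as substrate. Michaelis-Menten analysis as previously described. Ki for competitive inhibition derived using a KM for L-AMC of 546 μM.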

[4] = molecular target: T2, Endoplasmic reticulum aminopeptidase 2; experiment: Competitive inhibition of human recombinant ERAP2 expressed in baculovirus infected sf9 cells using R-AMC as substrate incubated for 5 to 10 mins by Michaelis-Menten analysis
[5] = test system: Insulin-regulated aminopeptidase (Homo sapiens); experiment: Inhibition of human recombinant IRAP expressed in baculovirus infected Sf9 cells using omniMMP fluorogenic substrate incubated for 5 to 10 mins by fluorescence spectrophotometry analysis

T1 sequence (Q9NZ08 whole entry): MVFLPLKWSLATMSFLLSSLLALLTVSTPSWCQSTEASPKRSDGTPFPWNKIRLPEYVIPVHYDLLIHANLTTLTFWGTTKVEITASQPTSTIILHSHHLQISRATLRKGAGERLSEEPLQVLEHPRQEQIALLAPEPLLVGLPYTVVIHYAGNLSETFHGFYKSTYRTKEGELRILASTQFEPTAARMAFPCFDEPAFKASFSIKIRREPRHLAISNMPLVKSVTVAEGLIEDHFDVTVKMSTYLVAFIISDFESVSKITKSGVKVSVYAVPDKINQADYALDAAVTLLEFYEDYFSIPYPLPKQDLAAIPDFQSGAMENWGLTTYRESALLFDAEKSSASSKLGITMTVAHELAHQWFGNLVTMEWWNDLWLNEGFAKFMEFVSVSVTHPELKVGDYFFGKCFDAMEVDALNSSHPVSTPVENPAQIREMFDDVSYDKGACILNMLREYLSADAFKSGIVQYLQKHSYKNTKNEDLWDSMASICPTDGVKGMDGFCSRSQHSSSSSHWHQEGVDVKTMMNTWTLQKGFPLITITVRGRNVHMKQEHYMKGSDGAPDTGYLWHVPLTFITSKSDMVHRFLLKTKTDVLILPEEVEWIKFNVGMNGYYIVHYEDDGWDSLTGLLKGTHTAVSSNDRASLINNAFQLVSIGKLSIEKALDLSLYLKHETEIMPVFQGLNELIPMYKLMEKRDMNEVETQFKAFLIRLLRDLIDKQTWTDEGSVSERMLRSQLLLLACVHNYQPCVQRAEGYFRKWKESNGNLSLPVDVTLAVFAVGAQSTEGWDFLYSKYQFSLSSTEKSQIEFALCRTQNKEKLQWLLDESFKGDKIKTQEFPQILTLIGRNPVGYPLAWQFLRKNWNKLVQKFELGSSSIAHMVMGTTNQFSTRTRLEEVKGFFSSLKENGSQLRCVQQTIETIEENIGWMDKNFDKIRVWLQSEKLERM

| IC50 [1] [µM] | IC50 [2] [µM] | Ki [3] [µM] | Ki [4] [µM] | inhibition [5] | SMILES |
| --- | --- | --- | --- | --- | --- |
| 20.2 | 10.3 | 18.5 | 0.7 |  | O=C(Cn1cccc(O)c1=O)N[C@@H](Cc1c[nH]c2ccccc12)C(=O)OCc1ccccc1 |
| > 10 | > 10 |  |  |  | CCCC[C@H](N)C(=O)Nc1cc(C(=O)N[C@@H](Cc2c[nH]c3ccccc23)C(=O)OCc2ccccc2)ccn1 |
| 11.9 | > 10 | 4.7 |  |  | N[C@@H](CCc1ccccc1)C(=O)NNc1ccc(C(=O)N[C@@H](Cc2c[nH]c3ccccc23)C(=O)OCc2ccccc2)cc1 |
| > 10 | 7.9 |  | 4.3 |  | CCCC[C@H](N)C(=O)NNc1cccc(C(=O)N[C@@H](Cc2c[nH]c3ccccc23)C(=O)OCc2ccccc2)c1 |
| > 100 | > 10 |  |  |  | CCCC[C@H](N)C(=O)Nc1cccc(C(=O)N[C@@H](Cc2c[nH]c3ccccc23)C(=O)OCc2ccccc2)c1 |
| 11.9 | 2.2 | 10.9 | 1.2 | Dose-dependent effect | CCCC[C@H](N)C(=O)NNc1ccc(C(=O)N[C@@H](Cc2c[nH]c3ccccc23)C(=O)OCc2ccccc2)cc1 |
| 25.6 | 31.9 | 23.4 | 17.4 |  | COc1cccn(CC(=O)NCCc2ccc(-c3ccccc3)cc2)c1=S |
|  | 31.3 |  | 17.7 |  | O=C(Cn1cccc(O)c1=O)NCCc1c[nH]c2ccccc12 |
| > 100 | 8.8 |  | 4.8 |  | CCCC[C@H](N)C(=O)Nc1ccc(C(=O)N[C@@H](Cc2c[nH]c3ccccc23)C(=O)OCc2ccccc2)cc1 |
| 48.5 | 8.9 | 44 | 4.9 |  | CC(C)[C@H](NC(=O)Cn1cccc(O)c1=O)C(=O)OCc1ccccc1 |
| 19.1 | 50.3 | 17.5 | 27.4 |  | O=C(Cn1cccc(O)c1=O)NCCc1ccc(-c2ccccc2)cc1 |
